From paper PMC4100325 (Journal of toxicology and environmental health. Part A, 2014)

Columns and labels:
[1] = liver/body weight ratio after subchronic gavage exposure; type: in vivo, B6C3F1 male mice; conditions: mean ± SD
How it was run: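 Male B6C3F1 mice arrived at 6 weeks (~20 g) and were given test compound or water vehicle (pH 7) by daily gavage for 13 weeks, 6/group. Body weights were taken weekly. Animals were killed 24 hr after the last dose (CO2, cervical dislocation) and livers were weighed. Data are means ± S.D.; one-way ANOVA with Tukey post-hoc test.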

[2] = 410 mg DCA/kg/day, subchronic studies; ref Hassoun et al, 2010a; cited from earlier work
[3] = tested on: DNA single strand breaks in the livers of mice; test: DNA single strand breaks; type: in vivo, B6C3F1 male mice; conditions: for intercept of regression DNA-SSBs vs Dose / slope of regression DNA-SSBs vs Dose: DNA-SSBs as elution rate constant k; for slope of regression DNA-SSBs vs Dose: dose mg/kg/day; for effect on DNA SSB in livers: gavage daily for 13 weeks
How it was run: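 Male B6C3F1 mice (6/group) were gavaged daily for 13 weeks with test compound in distilled water (pH 7) and killed 24 hr after the last dose. Liver was homogenised 25% w/v in KCl/NaCl/spermine/spermidine/sucrose/EDTA/EGTA/Tris/PMSF/2-mercaptoethanol buffer and spun at 3000 g to get nuclei. These were lysed on 5 µm filters (2% SDS, 25 mM EDTA, pH 10.3, 20 min), then eluted at pH 12.3 into seven 3 ml fractions. DNA was read by diaminobenzoic acid fluorescence (436/521 nm). k = −2.3 × slope of log10 %DNA retained vs eluate volume.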

[4] = tested on: liver; conditions: subchronic studies; ref Hassoun et al. 2010a; cited from earlier work
[5] = tested on: lipid peroxidation (LP) in the livers of mice; test: lipid peroxidation; type: in vivo, B6C3F1 male mice; conditions: for slope of regression LP vs Dose: LP as nmoles TBARS/mg protein, dose mg/kg/day; for effect on LP in livers: gavage daily for 13 weeks; for intercept of regression LP vs Dose: regression analysis
How it was run: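 Mice (6/group) received daily gavage of test compound (pH 7 aqueous) for 13 weeks and were killed 24 hr post-dose. A 10% w/v liver homogenate in Tris-KCl (pH 7.4) was mixed with 1% phosphoric acid, 0.6% thiobarbituric acid and butylated hydroxyanisole, then heated at 100°C for 45 min. TBARS were extracted into n-butanol and read at 535 nm (ε 1.556 × 10^5 M−1 cm−1), normalised to Lowry protein. Means ± S.D. are reported; regression was against dose.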

[6] = tested on: superoxide anion (SA) production in the livers of mice; test: superoxide anion; type: in vivo, B6C3F1 male mice; conditions: for slope of regression SA vs Dose: SA as nmoles cytochrome c reduced/ min/ mg protein, dose mg/kg/day; for effect on SA production in livers: gavage daily for 13 weeks
How it was run: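 After 13 weeks of daily gavage (test compound, aqueous pH 7; 6 mice/group), liver was homogenised 10% w/v in Tris-KCl, pH 7.4. Homogenate was incubated with 45 nmol cytochrome c in PBS, pH 7.2, for 15 min at 37°C. The reaction was stopped on ice and centrifuged, and the supernatant was read at 550 nm. Values were converted with ε 2.1 × 10^4 M−1 cm−1 to nmol reduced/min/mg Lowry protein; regression was against dose.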

[7] = tested on: cytochrome c reduction in liver homogenates; conditions: SOD added to assay mixture of liver homogenate; ref Hassoun and Dey, 2008; cited from earlier work

Compound | Liver/body weight ratio ([1]; DCA 7.5 mg/kg/day by gavage for 13 weeks) | Liver/body weight ratio ([1]; DCA 15 mg/kg/day by gavage for 13 weeks) | Liver/body weight ratio ([1]; DCA 30 mg/kg/day by gavage for 13 weeks) | increase in liver/body weight ratio associated with hepatomegaly [2] [fold] | intercept of regression DNA-SSBs vs Dose [3] | slope of regression DNA-SSBs vs Dose [3] | effect on DNA SSB in livers [3] | threshold dose for hepatotoxicity [4] [mg/kg/day] | slope of regression LP vs Dose [5] | effect on LP in livers [5] | intercept of regression LP vs Dose [5] [nmoles TBARS/mg protein] | slope of regression SA vs Dose [6] | effect on SA production in livers [6] | inhibition of cytochrome c reduction [7] [%] | Liver/body weight ratio ([1]; TCA 12.5 mg/kg/day by gavage for 13 weeks) | Liver/body weight ratio ([1]; TCA 25 mg/kg/day by gavage for 13 weeks) | Liver/body weight ratio ([1]; TCA 50 mg/kg/day by gavage for 13 weeks)
O=C(O)C(Cl)Cl [DCA, sodium dichloroacetate] | 0.054 ± 0.009 | 0.051 ± 0.002 | 0.053 ± 0.007 | 1.3 | 0.00215 | 0.000201 | dose-dependent increases | 154 | 0.2041 | dose-dependent increases | 1.185 | 0.1036 | dose-dependent increases |  |  |  | 
superoxide dismutase [SOD] |  |  |  |  |  |  |  |  |  |  |  |  |  | 91.1 |  |  | 
O=C(O)C(Cl)(Cl)Cl [TCA, sodium trichloroacetate] |  |  |  |  | 0.00152 | 0.000052 | dose-dependent increases | 410 | 0.0631 | dose-dependent increases | 0.870 | 0.0237 | dose-dependent increases |  | 0.057 ± 0.003 | 0.055 ± 0.005 | 0.049 ± 0.005
